These results are taken from ChEMBL document CHEMBL1143060, “Synthesis and pharmacological investigation of novel 4-benzyl-1-substituted-4H-[1,2,4]triazolo[4,3-a]quinazolin-5-ones as new class of H1-antihistaminic agents” (2007).

Type in all cases: functional
The subject of test [1] is Mus musculus. The experiment in a line: Sedative-hypnotic activity in Swiss Albino mouse assessed as reduction of locomotor activity at 5 mg/kg, po after 2 hrs. Details: scale not given: the % may be the effect or the level left. The method, boiled down: (§1)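 Locomotor activity was scored at 1, 2 and 3 h after dosing, and percent reduction in locomotor activity was calculated. Significance versus control was tested by Student's t test. Animals were housed at 45–55% relative humidity on a 12 h light/dark cycle, fed standard feed, and acclimatized for one week before use.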

Test [2] has as its system Mus musculus. The experiment in a line: Sedative-hypnotic activity in Swiss Albino mouse assessed as reduction of locomotor activity at 5 mg/kg, po after 1 hrs. Details: scale not given: the % may be the effect or the level left. The method, boiled down:
as §1

The test system of another test is Cavia porcellus. The experiment in a line: Antihistaminic activity in Dunkin-Hartley guinea pig assessed as protection against histamine-induced bronchospasm at 10 mg/kg, po. A digest of the protocol: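 Male Dunkin Hartley guinea pigs (250–300 g), fasted 12 h, six per group, dosed orally at 10 mg/kg in 1% CMC. They were then challenged in a closed transparent cage with nebulized histamine aerosol (0.2% aqueous histamine acid chloride, 3 ml). Preconvulsion onset time was recorded, and animals stable >6 min counted as protected. Mean preconvulsion time versus control was expressed as percent protection.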

In test [3] the test system is Mus musculus. The test can be described thus: Sedative-hypnotic activity in Swiss Albino mouse assessed as reduction of locomotor activity at 5 mg/kg, po after 3 hrs. Details: scale not given: the % may be the effect or the level left. A digest of the protocol:
as §1

On to `CN1CCN(Cc2nnc3n(Cc4ccccc4)c(=O)c4ccccc4n23)CC1`, for which the Activity with Mus musculus [1] worked out at 17%; with Mus musculus [2], 8%; in the test with Cavia porcellus, 74.83%; with Mus musculus [3], 7%.
On to `O=c1c2ccccc2n2c(CN3CCOCC3)nnc2n1Cc1ccccc1`, for which the Activity in the test with Mus musculus [1] is listed as 13%; in the test with Mus musculus [2], 7%; in the test with Cavia porcellus, 74.1%; with Mus musculus [3], 6%.
The like results for `O=c1c2ccccc2n2c(CN3CCCC3)nnc2n1Cc1ccccc1` were, in that order, 12%, 8%, 73.69% and 8%.
`CCCc1nnc2n(Cc3ccccc3)c(=O)c3ccccc3n12`: the Activity in the test with Mus musculus [1] came out at 15%; in the test with Mus musculus [2], 9%; with Cavia porcellus it was 73.87%; in the test on Mus musculus [3], 11%.
As to `O=c1c2ccccc2n2cnnc2n1Cc1ccccc1`, the Activity in the test on Mus musculus [1] came out at 9%; in the test with Mus musculus [2], 6%; with Cavia porcellus it was 73.99%; in the test on Mus musculus [3] it was 4%.
For the compound `O=c1c2ccccc2n2c(CCl)nnc2n1Cc1ccccc1`, the Activity in the test with Mus musculus [1] turned out to be 7%; in the test on Mus musculus [2] it was 5%; in the test on Cavia porcellus, 72.96%; in the test on Mus musculus [3], 4%.
With `O=c1c2ccccc2n2c(CN3CCNCC3)nnc2n1Cc1ccccc1`, the Activity with Mus musculus [1] was found to be 14%; in the test with Mus musculus [2], 6%; with Cavia porcellus, 74.44%; with Mus musculus [3] it was 8%.
In the case of `CN(C)CC[C@@H](c1ccccc1)c1ccccn1.O=C(O)/C=C\C(=O)O` [PHENIRAMINE MALEATE], the Activity in the test on Mus musculus [1] came out at 32%; with Mus musculus [2], 37%; in the test with Cavia porcellus it was 71%; with Mus musculus [3] it was 22%.
Regarding `Cc1nnc2n(Cc3ccccc3)c(=O)c3ccccc3n12`, the Activity in the test with Mus musculus [1] worked out at 11%; in the test on Mus musculus [2], 6%; in the test on Cavia porcellus, 76.08%; in the test with Mus musculus [3], 6%.
Consider `O=c1c2ccccc2n2c(CN3CCCCC3)nnc2n1Cc1ccccc1`, for which the Activity with Mus musculus [1] turned out to be 15%; in the test on Mus musculus [2], 9%; in the test on Cavia porcellus, 73.93%; in the test on Mus musculus [3], 8%.
The like results for `CCc1nnc2n(Cc3ccccc3)c(=O)c3ccccc3n12` were, in that order, 12%, 7%, 74.39% and 9%.
